Measured values from different studies.
Compare with care: the assays were run in different laboratories.
Target: Mitogen-activated protein kinase 11 (MAPK11, Homo sapiens, UniProt Q15759)
Technique: competition with immobilised ligand

For `FC(F)(F)Oc1cccc(-c2cnc3ccc(-c4ccncc4)nn23)c1`, the remaining binding was 89% (cell-free assay; 5 µM).
The remaining binding of `O=C(c1ccc(Nc2ncc(Cl)c(-c3ccc(Cl)s3)n2)cc1)N1CCC(N2CCCC2)CC1` is reported as 73% (binding; 1 µM).
`CN(CCCC(F)(F)F)c1nccc(-c2cnn3ncccc23)n1` gave a remaining binding of 93% (binding; 1 µM).
With `CCS(=O)(=O)c1cc2cc(C[C@](O)(CC(C)(C)c3ccc(F)cc3C(N)=O)C(F)(F)F)[nH]c2cn1` the remaining binding was 100% (cell-free assay; 1 µM).
For `C[C@@H]1CCN(c2nccc(-c3cnn4ncccc34)n2)C1`, the remaining binding was 100% (binding; 1 µM).
The remaining binding of `Cc1cc(C)c(-n2ccn3nc(-c4cccnc4)cc23)cc1NC(=O)c1cc(C#N)cc(S(F)(F)(F)(F)F)c1` is reported as 93.4% (cell-free assay; 0.1 µM).
`CN(C)c1nccc(-c2cnn3ncccc23)n1` gave a remaining binding of 100% (binding; 1 µM).
The remaining binding of `C[C@@H]1CN(c2ccc3ncc(-c4ccc5[nH]nc(C6CC6)c5c4)n3n2)C[C@H](C)O1` is reported as 100% (binding; 50 nM).
For `CCN1CCN(Cc2ccc(C(=O)Nc3ccc(C)c(Oc4ccc5c(c4)CC(=O)N5)c3)cc2C(F)(F)F)CC1`, the remaining binding was 7% (binding; 1 µM).
The remaining binding of `O=S(=O)(NC1CCC(c2cc(F)ccc2F)(S(=O)(=O)c2ccc(Cl)cc2)CC1)C(F)(F)F` (stereo not shown) is reported as 94% (cell-free assay; 1 µM).
With `C[C@@H](c1ccc(-n2cnc3c(N)ncnc32)cc1)N1CCc2nn(C)c(Cc3ccccc3)c2C1=O` the remaining binding was 92% (binding; 0.1 µM).
With `CSc1cccnc1N1CCN(Cc2nc3ccccc3[nH]2)CC1` the remaining binding was 100% (cell-free assay; 1 µM).
`CNC(=O)[C@@H]1CC[C@@H](n2c(-c3ccc4cnccc4c3)nc3ccc(C(=O)NCc4cccc(C(N)=O)c4)cc32)C1` has a remaining binding of 100% (binding; 1 µM).
With `N[C@@H]1CCN(c2nccc(-c3cnn4ncccc34)n2)C1` the remaining binding was 100% (binding; 1 µM).
For `CN(C)c1ncnc(-c2ccc3nc(Nc4cc(CN5CCN(C(=O)CC(F)(F)F)CC5)ccn4)[nH]c3c2)c1Cl`, the remaining binding was 97% (cell-free assay; 1 µM).
The remaining binding of `CN(C)c1ncc(F)c(-c2cnn3ncccc23)n1` is reported as 100% (binding; 1 µM).
The remaining binding of `Nc1ncc2c(n1)-c1c([nH]c3ccc(C#CC4CC4)cc13)CCCC2` is reported as 100% (binding; 1 µM).
With `O=C(NCCCN1CCOCC1)c1ccc(Nc2ncc(Cl)c(-c3ccc(Cl)s3)n2)cc1` the remaining binding was 98% (binding; 1 µM).
`C[C@@H]1CN(c2cc(-c3n[nH]c4ccc(OC5(C)CC5)cc34)ncn2)C[C@H](C)O1` has a remaining binding of 89% (cell-free assay; 0.1 µM).
`O=C(NCC1CCOCC1)c1n[nH]cc1NC(=O)c1c(F)cccc1F` gave a remaining binding of 96% (binding; 1 µM).
For `CN(C)CC#Cc1ccc(OCCCc2sc(N3CCc4cccc(C(=O)Nc5nc6ccccc6s5)c4C3)nc2C(=O)O)c(F)c1`, the remaining binding was 100% (cell-free assay; 1 µM).
`COc1cnc(Nc2cccc(S(N)(=O)=O)c2)nc1N1CCN(c2ccccc2)C(=O)C1` gave a remaining binding of 100% (binding; 1 µM).
